# Test results as given in ChEMBL document CHEMBL1649131, “Tigecycline therapy significantly reduces the concentrations of inflammatory pulmonary cytokines and chemokines in a murine model of Mycoplasma pneumoniae pneumonia” (Antimicrob Agents Chemother, 2009).
# Activity calls are given as the source filed them. The rule behind the calls is not given here.
# Columns and labels:
# Mus musculus [1] = experiment: Immunological activity in BALB/c mouse infected with Mycoplasma pneumoniae ATCC 29342 assessed as decrease in INF-gamma level in bronchoalveolar lavage fluid at 10 mg/kg, sc on first day followed by regimen of 5 mg/kg for 5 days measured after 6 days; format: functional, organism-based
# Procedure, shortened: (§1)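 In BALB/c females infected intranasally with 10^7 CFU M. pneumoniae, sc dosing ran daily from day 1: 10 mg/kg first, then 5 mg/kg; saline placebo. BAL (500 µl SP4 broth via trachea) was collected ~24 h after the last dose at 1, 3 or 6 days of therapy, and cytokine/chemokine concentrations were measured, given as mean ± SD. There were 10 mice/group per time point; t test and two-way ANOVA were used, P<0.05.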
# Mus musculus [2] = experiment: Immunological activity in BALB/c mouse infected with Mycoplasma pneumoniae ATCC 29342 assessed as decrease in IL-10 level in bronchoalveolar lavage fluid at 10 mg/kg, sc on first day followed by regimen of 5 mg/kg for 5 days measured after 3 days; format: functional, organism-based; procedure, shortened: as §1
# Mus musculus [3] = experiment: Immunological activity in BALB/c mouse infected with Mycoplasma pneumoniae ATCC 29342 assessed as decrease in INF-gamma level in bronchoalveolar lavage fluid at 10 mg/kg, sc on first day followed by regimen of 5 mg/kg for 5 days measured after 3 days; format: functional, organism-based; procedure, shortened: as §1
# Mus musculus [4] = experiment: Immunological activity in BALB/c mouse infected with Mycoplasma pneumoniae ATCC 29342 assessed as decrease in KC level in bronchoalveolar lavage fluid at 10 mg/kg, sc on first day followed by regimen of 5 mg/kg for 5 days measured after 3 days; format: functional, organism-based; procedure, shortened: as §1
# [5] = AUC in mouse pneumoniae model at 5 mg/kg; format: ADME, organism-based; parameters: dose 5 mg/kg; conditions: in vivo
# [6] = system: Mycoplasmoides pneumoniae; experiment: Antimicrobial activity against Mycoplasma pneumoniae ATCC 29342 infected in BALB/c mouse assessed as decrease in bacterial count in bronchoalveolar lavage fluid at 10 mg/kg, sc on first day followed by regimen of 5 mg/kg for 5 days measured after 6 days; format: functional, organism-based; conditions: M129
# Procedure, shortened: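 Female BALB/c mice, 2 months old, inoculated intranasally once (day 0) with 10^7 CFU M. pneumoniae in 50 µl SP4 broth under isoflurane. From day 1, sc once daily for 6 days: 10 mg/kg day 1, then 5 mg/kg, in sterile 0.9% NaCl; saline placebo. BAL with 500 µl SP4 broth ~24 h after last dose; undiluted and 10-fold dilutions plated on SP4 agar at 37°C; colonies counted as log10 CFU/ml; 10 mice/group, two experiments.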
# Mus musculus [7] = experiment: Immunological activity in BALB/c mouse infected with Mycoplasma pneumoniae ATCC 29342 assessed as decrease in IL-4 level in bronchoalveolar lavage fluid at 10 mg/kg, sc on first day followed by regimen of 5 mg/kg for 5 days measured after 3 days; format: functional, organism-based; procedure, shortened: as §1
# Mus musculus [8] = experiment: Immunological activity in BALB/c mouse infected with Mycoplasma pneumoniae ATCC 29342 assessed as decrease in MIG level in bronchoalveolar lavage fluid at 10 mg/kg, sc on first day followed by regimen of 5 mg/kg for 5 days measured after 1 days; format: functional, organism-based; procedure, shortened: as §1
# Mus musculus [9] = experiment: Immunological activity in BALB/c mouse infected with Mycoplasma pneumoniae ATCC 29342 assessed as decrease in IP-10 level in bronchoalveolar lavage fluid at 10 mg/kg, sc on first day followed by regimen of 5 mg/kg for 5 days measured after 3 days; format: functional, organism-based; procedure, shortened: as §1
# Mus musculus [10] = experiment: Immunological activity in BALB/c mouse infected with Mycoplasma pneumoniae ATCC 29342 assessed as decrease in MIG level in bronchoalveolar lavage fluid at 10 mg/kg, sc on first day followed by regimen of 5 mg/kg for 5 days measured after 6 days; format: functional, organism-based; procedure, shortened: as §1
# Mus musculus [11] = experiment: Immunological activity in BALB/c mouse infected with Mycoplasma pneumoniae ATCC 29342 assessed as decrease in TNFalpha level in bronchoalveolar lavage fluid at 10 mg/kg, sc on first day followed by regimen of 5 mg/kg for 5 days measured after 3 days; format: functional, organism-based; procedure, shortened: as §1
# [12] = system: Mycoplasmoides pneumoniae; experiment: Antimicrobial activity against Mycoplasma pneumoniae by agar dilution method; format: functional
# Mus musculus [13] = experiment: Immunological activity in BALB/c mouse infected with Mycoplasma pneumoniae ATCC 29342 assessed as decrease in IL-6 level in bronchoalveolar lavage fluid at 10 mg/kg, sc on first day followed by regimen of 5 mg/kg for 5 days measured after 3 days; format: functional, organism-based; procedure, shortened: as §1
# [14] = system: Mycoplasmoides pneumoniae; experiment: Antimicrobial activity against Mycoplasma pneumoniae ATCC 29342 infected in BALB/c mouse assessed as decrease in bacterial infection-induced lung histopathology at 10 mg/kg, sc on first day followed by regimen of 5 mg/kg for 5 days measured after 3 days; format: functional, organism-based; conditions: M129
# Procedure, shortened: (§2)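 Infected BALB/c mice (2-month-old females, intranasal 10^7 CFU M. pneumoniae, day 0) dosed sc daily from day 1: 10 mg/kg then 5 mg/kg, saline vehicle/placebo. Lungs with trachea fixed in 10% buffered formalin ~24 h after last dose, whole-mount paraffin sections stained H&E and scored for histopathology (HPS) and parenchymal pneumonia subscore; 10 mice/group per time point, two experiments; two-way ANOVA and t test.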
# Mus musculus [15] = experiment: Immunological activity in BALB/c mouse infected with Mycoplasma pneumoniae ATCC 29342 assessed as decrease in IL-12 level in bronchoalveolar lavage fluid at 10 mg/kg, sc on first day followed by regimen of 5 mg/kg for 5 days measured after 3 days; format: functional, organism-based; procedure, shortened: as §1
# [16] = Ratio of AUC in human alveolar cells to AUC in human serum at […] followed by […] regimen for every 12 hrs; format: ADME, organism-based, Pneumocyte; conditions: read-out: Ratio AUC
# Mus musculus [17] = experiment: Immunological activity in BALB/c mouse infected with Mycoplasma pneumoniae ATCC 29342 assessed as decrease in MIP-1alpha level in bronchoalveolar lavage fluid at 10 mg/kg, sc on first day followed by regimen of 5 mg/kg for 5 days measured after 3 days; format: functional, organism-based; procedure, shortened: as §1
# Mus musculus [18] = experiment: Immunological activity in BALB/c mouse infected with Mycoplasma pneumoniae ATCC 29342 assessed as decrease in IL-2 level in bronchoalveolar lavage fluid at 10 mg/kg, sc on first day followed by regimen of 5 mg/kg for 5 days measured after 3 days; format: functional, organism-based; procedure, shortened: as §1
# Mus musculus [19] = experiment: Immunological activity in BALB/c mouse infected with Mycoplasma pneumoniae ATCC 29342 assessed as decrease in IL-5 level in bronchoalveolar lavage fluid at 10 mg/kg, sc on first day followed by regimen of 5 mg/kg for 5 days measured after 3 days; format: functional, organism-based; procedure, shortened: as §1
# Mus musculus [20] = experiment: Immunological activity in BALB/c mouse infected with Mycoplasma pneumoniae ATCC 29342 assessed as decrease in IL1-beta level in bronchoalveolar lavage fluid at 10 mg/kg, sc on first day followed by regimen of 5 mg/kg for 5 days measured after 1 days; format: functional, organism-based; procedure, shortened: as §1
# Mus musculus [21] = experiment: Immunological activity in BALB/c mouse infected with Mycoplasma pneumoniae ATCC 29342 assessed as decrease in IL1-beta level in bronchoalveolar lavage fluid at 10 mg/kg, sc on first day followed by regimen of 5 mg/kg for 5 days measured after 6 days; format: functional, organism-based; procedure, shortened: as §1
# [22] = Cmax in human serum at […] followed by regimen of […] for every 12 hrs; format: ADME, organism-based; parameters: route intravenous
# Mus musculus [23] = experiment: Immunological activity in BALB/c mouse infected with Mycoplasma pneumoniae ATCC 29342 assessed as decrease in IL1-beta level in bronchoalveolar lavage fluid at 10 mg/kg, sc on first day followed by regimen of 5 mg/kg for 5 days measured after 3 days; format: functional, organism-based; procedure, shortened: as §1
# Mus musculus [24] = experiment: Immunological activity in BALB/c mouse infected with Mycoplasma pneumoniae ATCC 29342 assessed as decrease in INF-gamma level in bronchoalveolar lavage fluid at 10 mg/kg, sc on first day followed by regimen of 5 mg/kg for 5 days measured after 1 days; format: functional, organism-based; procedure, shortened: as §1
# [25] = Ratio of Cmax in human lung to Cmax in human serum at […] followed by […] regimen for every 12 hrs; format: ADME, organism-based
# [26] = AUC (0 to 24 hrs) in human serum at […] followed by regimen of […] for every 12 hrs; format: ADME, organism-based; parameters: time < 24 hr, route intravenous
# Mus musculus [27] = experiment: Immunological activity in BALB/c mouse infected with Mycoplasma pneumoniae ATCC 29342 assessed as decrease in MCP-1 level in bronchoalveolar lavage fluid at 10 mg/kg, sc on first day followed by regimen of 5 mg/kg for 5 days measured after 3 days; format: functional, organism-based; procedure, shortened: as §1
# Mus musculus [28] = experiment: Immunological activity in BALB/c mouse infected with Mycoplasma pneumoniae ATCC 29342 assessed as decrease in IL-12 level in bronchoalveolar lavage fluid at 10 mg/kg, sc on first day followed by regimen of 5 mg/kg for 5 days measured after 1 days; format: functional, organism-based; procedure, shortened: as §1
# Mus musculus [29] = experiment: Immunological activity in BALB/c mouse infected with Mycoplasma pneumoniae ATCC 29342 assessed as decrease in MIG level in bronchoalveolar lavage fluid at 10 mg/kg, sc on first day followed by regimen of 5 mg/kg for 5 days measured after 3 days; format: functional, organism-based; procedure, shortened: as §1
# Mus musculus [30] = experiment: Immunological activity in BALB/c mouse infected with Mycoplasma pneumoniae ATCC 29342 assessed as decrease in IL-12 level in bronchoalveolar lavage fluid at 10 mg/kg, sc on first day followed by regimen of 5 mg/kg for 5 days measured after 6 days; format: functional, organism-based; procedure, shortened: as §1
# [31] = system: Mycoplasmoides pneumoniae; experiment: Antimicrobial activity against Mycoplasma pneumoniae ATCC 29342 infected in BALB/c mouse assessed as decrease in bacterial infection-induced parenchymal cell histopathology at 10 mg/kg, sc on first day followed by regimen of 5 mg/kg for 5 days measured after 3 days; format: functional, organism-based; conditions: M129; procedure, shortened: as §2
# Mus musculus [32] = experiment: Immunological activity in BALB/c mouse infected with Mycoplasma pneumoniae ATCC 29342 assessed as decrease in granulocyte-macrophage colony stimulating factor level in bronchoalveolar lavage fluid at 10 mg/kg, sc on first day followed by regimen of 5 mg/kg for 5 days measured after 3 days; format: functional, organism-based; procedure, shortened: as §1
smiles,measurement,setting,value
CN(C)c1cc(NC(=O)CNC(C)(C)C)c(O)c2c1C[C@H]1C[C@H]3[C@H](N(C)C)C(O)=C(C(N)=O)C(=O)[C@@]3(O)C(O)=C1C2=O [TIGECYCLINE],Activity,Mus musculus [1],Active
same,Activity,Mus musculus [2],inactive
same,Activity,Mus musculus [3],Active
same,Activity,Mus musculus [4],inactive
same,AUC,[5],2900 ng·h/mL
same,Activity,[6],Active
same,Activity,Mus musculus [7],inactive
same,Activity,Mus musculus [8],Active
same,Activity,Mus musculus [9],Active
same,Activity,Mus musculus [10],Active
same,Activity,Mus musculus [11],Active
same,MIC,[12],0.06 µg/mL
same,Activity,Mus musculus [13],inactive
same,Activity,[14],Active
same,Activity,Mus musculus [15],Active
same,Kp at 12 h,[16],78
same,Activity,Mus musculus [17],Active
same,Activity,Mus musculus [18],inactive
same,Activity,Mus musculus [19],inactive
same,Activity,Mus musculus [20],Active
same,Activity,Mus musculus [21],Active
same,Cmax,[22],630 ng/mL
same,Activity,Mus musculus [23],Active
same,Activity,Mus musculus [24],Active
same,Kp at 12 h,[25],8.6
same,AUC at 24 h,[26],4700 ng·h/mL
same,Activity,Mus musculus [27],inactive
same,Activity,Mus musculus [28],Active
same,Activity,Mus musculus [29],Active
same,Activity,Mus musculus [30],Active
same,Activity,[31],Active
same,Activity,Mus musculus [32],inactive
